# Source: ChEMBL document CHEMBL4371053, “A novel tetrazole analogue of resveratrol is a potent anticancer agent” (Bioorg Med Chem Lett, 2019)
# Legend:
# Type in all cases: functional
# SF-539 [1] = assay: Growth inhibition of human SF539 cells at 10 uM after 48 hrs by sulforhodamine B assay relative to control; details: SF-539, 48 h, values are per cent of control
# Method in brief: (§1)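 NCI-60 single-dose screen. Cells exposed to 10⁻⁵ M or to vehicle for 48 h. Growth measured by sulforhodamine B optical density before and after exposure. Reported as percent growth relative to vehicle control and to time-zero cell number; negative values indicate cell kill.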
# OVCAR-3 [2] = assay: Growth inhibition of human OVCAR3 cells at 10 uM after 48 hrs by sulforhodamine B assay relative to control; details: OVCAR-3, 48 h, values are per cent of control; method in brief: as §1
# MOLT-4 = assay: Growth inhibition of human MOLT4 cells incubated for 48 hrs by sulforhodamine B assay; details: MOLT-4, 48 h
# Method in brief: (§2)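 NCI-60 five-dose study at 10⁻⁴, 10⁻⁵, 10⁻⁶, 10⁻⁷ and 10⁻⁸ M, 48 h incubation. Growth determined from sulforhodamine B optical density before and after exposure, relative to vehicle control and time-zero counts. GI₅₀ is the molar concentration giving 50% growth inhibition.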
# SR = assay: Growth inhibition of human SR cells incubated for 48 hrs by sulforhodamine B assay
# Method in brief: (§3)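 NCI-60 screen run per Rubinstein protocol. Sulforhodamine B optical density was read before and after 48 h exposure to compound or vehicle. The single-dose pass at 10⁻⁵ M reported percent growth relative to vehicle control and time-zero cell number. The five-dose follow-up used 10⁻⁴ to 10⁻⁸ M, giving GI₅₀ as the molar concentration causing 50% growth inhibition.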
# HOP-62 = assay: Growth inhibition of human HOP62 cells incubated for 48 hrs by sulforhodamine B assay; details: HOP-62, 48 h; method in brief: as §2
# HOP-92 = assay: Growth inhibition of human HOP92 cells incubated for 48 hrs by sulforhodamine B assay; details: HOP-92, 48 h; method in brief: as §2
# NCI-H522 = assay: Growth inhibition of human NCI-H522 cells incubated for 48 hrs by sulforhodamine B assay; details: NCI-H522, 48 h; method in brief: as §2
# HCC 2998 = assay: Growth inhibition of human HCC2998 cells incubated for 48 hrs by sulforhodamine B assay; details: HCC 2998, 48 h; method in brief: as §2
# HT-29 = assay: Growth inhibition of human HT-29 cells incubated for 48 hrs by sulforhodamine B assay; details: HT-29, 48 h; method in brief: as §2
# SF-295 = assay: Growth inhibition of human SF295 cells incubated for 48 hrs by sulforhodamine B assay; details: SF-295, 48 h; method in brief: as §2
# SF-539 [3] = assay: Growth inhibition of human SF539 cells incubated for 48 hrs by sulforhodamine B assay; details: SF-539, 48 h; method in brief: as §2
# U-251 = assay: Growth inhibition of human U251 cells incubated for 48 hrs by sulforhodamine B assay; details: U-251, 48 h; method in brief: as §3
# M14 = assay: Growth inhibition of human M14 cells incubated for 48 hrs by sulforhodamine B assay; details: M14, 48 h; method in brief: as §2
# MDA-MB-435 = assay: Growth inhibition of human MDA-MB-435 cells incubated for 48 hrs by sulforhodamine B assay; details: MDA-MB-435, 48 h; method in brief: as §2
# UACC-62 = assay: Growth inhibition of human UACC62 cells incubated for 48 hrs by sulforhodamine B assay; details: UACC-62, 48 h; method in brief: as §3
# OVCAR-3 [4] = assay: Growth inhibition of human OVCAR3 cells incubated for 48 hrs by sulforhodamine B assay; details: OVCAR-3, 48 h; method in brief: as §2
# A498 = assay: Growth inhibition of human A498 cells incubated for 48 hrs by sulforhodamine B assay; details: A498, 48 h; method in brief: as §2
# PC-3 = assay: Growth inhibition of human PC3 cells incubated for 48 hrs by sulforhodamine B assay; details: PC-3, 48 h; method in brief: as §2
# MCF7 = assay: Growth inhibition of human MCF7 cells incubated for 48 hrs by sulforhodamine B assay; details: MCF7, 48 h; method in brief: as §2
# MDA-MB-231 = assay: Growth inhibition of human MDA-MB-231 cells incubated for 48 hrs by sulforhodamine B assay; details: MDA-MB-231, 48 h; method in brief: as §2
# Hs-578T = assay: Growth inhibition of human Hs578T cells incubated for 48 hrs by sulforhodamine B assay; method in brief: as §2
# EKVX = assay: Growth inhibition of human EKVX cells incubated for 48 hrs by sulforhodamine B assay
# Method in brief: (§4)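 NCI-60 screen: cells were exposed for 48 h to compound or vehicle, and growth was read as sulforhodamine B optical density before and after exposure. In the single-dose test at 10⁻⁵ M, percent growth was taken relative to vehicle control and time-zero cell number. In the five-dose test (10⁻⁴ to 10⁻⁸ M), GI₅₀ was the molar concentration causing 50% growth inhibition.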
# NCI-H226 = assay: Growth inhibition of human NCI-H226 cells incubated for 48 hrs by sulforhodamine B assay; details: NCI-H226, 48 h; method in brief: as §4
# NCI-H322M = assay: Growth inhibition of human NCI-H322M cells incubated for 48 hrs by sulforhodamine B assay; method in brief: as §4
# NCI-H460 = assay: Growth inhibition of human NCI-H460 cells incubated for 48 hrs by sulforhodamine B assay; details: NCI-H460, 48 h; method in brief: as §4
# Malme-3M = assay: Growth inhibition of human MALME-3M cells incubated for 48 hrs by sulforhodamine B assay; method in brief: as §4
# UACC-257 = assay: Growth inhibition of human UACC257 cells incubated for 48 hrs by sulforhodamine B assay; details: UACC-257, 48 h; method in brief: as §4
# OVCAR-5 = assay: Growth inhibition of human OVCAR5 cells incubated for 48 hrs by sulforhodamine B assay; details: OVCAR-5, 48 h; method in brief: as §4
# OVCAR-8 = assay: Growth inhibition of human OVCAR8 cells incubated for 48 hrs by sulforhodamine B assay; details: OVCAR-8, 48 h; method in brief: as §4
# CAKI-1 = assay: Growth inhibition of human Caki1 cells incubated for 48 hrs by sulforhodamine B assay; details: CAKI-1, 48 h; method in brief: as §4
# SN12C = assay: Growth inhibition of human SN12C cells incubated for 48 hrs by sulforhodamine B assay; method in brief: as §4
# TK-10 = assay: Growth inhibition of human TK10 cells incubated for 48 hrs by sulforhodamine B assay; details: TK-10, 48 h; method in brief: as §4
# BT-549 = assay: Growth inhibition of human BT549 cells incubated for 48 hrs by sulforhodamine B assay; details: BT-549, 48 h; method in brief: as §4
# T47D = assay: Growth inhibition of human T47D cells incubated for 48 hrs by sulforhodamine B assay; method in brief: as §4
SMILES,"growth, % of control at 10 µM (OVCAR-3 [2])",GI50 (MOLT-4),GI50 (SR),GI50 (HOP-62),GI50 (HOP-92),GI50 (NCI-H522),GI50 (HCC 2998),GI50 (HT-29),GI50 (SF-295),GI50 (SF-539 [3]),GI50 (U-251),GI50 (M14),GI50 (MDA-MB-435),GI50 (UACC-62),GI50 (OVCAR-3 [4]),GI50 (PC-3),GI50 (MCF7),GI50 (MDA-MB-231),GI50 (Hs-578T),further results
COc1ccc(/C=C(/c2cc(OC)c(OC)c(OC)c2)c2nnn[nH]2)cc1O,-8.5%,< 0.01 µM,< 0.01 µM,< 0.01 µM,< 0.01 µM,< 0.01 µM,< 0.01 µM,2.2 µM,5.28 µM,< 0.01 µM,< 0.01 µM,< 0.01 µM,< 0.01 µM,< 0.01 µM,< 0.01 µM,< 0.01 µM,< 0.01 µM,< 0.01 µM,< 0.01 µM,"growth, % of control at 10 µM (SF-539 [1]): -1.97%; GI50 (A498): < 0.01 µM"
COc1ccc(/C(=C/c2ccc3ccccc3c2)c2nnn[nH]2)cc1OC,-17.3%,4.16 µM,2.23 µM,2.33 µM,4.59 µM,1.14 µM,5.2 µM,2.69 µM,1.51 µM,2.38 µM,4.46 µM,1.9 µM,0.3 µM,0.86 µM,1.69 µM,2.36 µM,4.12 µM,12.5 µM,2.23 µM,GI50 (EKVX): 18.2 µM; GI50 (NCI-H226): > 100 µM; GI50 (NCI-H322M): 6.88 µM; GI50 (NCI-H460): 2.81 µM; GI50 (Malme-3M): 3.08 µM; GI50 (UACC-257): 56.6 µM; GI50 (OVCAR-5): 6.08 µM; GI50 (OVCAR-8): 7.1 µM; GI50 (CAKI-1): 2.24 µM; GI50 (SN12C): 9.97 µM; GI50 (TK-10): 18.5 µM; GI50 (BT-549): 10.9 µM; GI50 (T47D): 28.2 µM
